Source: PubChem
Hits are enriched below; roughly 1.6% of the tested compounds scored in any of these assays.
SENP1 FRET inh: blocks the human SENP1 SUMO protease catalytic domain; Q9P0U3; recombinant SENP1 catalytic domain, CyPet-SUMO1-YPet FRET cleavage; inhibition, % at 10 µM; actives 0.21% (n = 360,000); AID 624204;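 active means inhibition at least 30% at 10 µM, raw YFP signal under a set limit, fluorescence ratio 0.5 to 1.5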;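 further: 0% = enzyme with DMSO and 100% = no enzyme wells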
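Test system: recombinant human SENP1 catalytic domain, His6-tagged / Medium: pH 8 Tris buffer with EDTA, NaCl, BME, BSA, NP40, catalase / Also added: SUMO1 FRET substrate flanked by Cypet and Ypet, 25 nM / Times: 50 min reaction at room temperature / Signal: FRET, CFP and YFP emission / Control set: no-enzyme low control and enzyme-plus-DMSO high control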
Rpn11 inh: inhibitors of human proteasome Rpn11; inhibition, % at 20 µM; human 26S proteasome, Ub4-pepOG fluorescence polarization; 20S core pre-blocked with epoxomicin; actives 0.59% (n = 360,000); O00487; AID 588493;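 active means inhibition at 20 µM, scaled to each plate's controls, above about 33%, limit read from the data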
TPT1 inh: blocks Candida albicans tRNA 2'-phosphotransferase; recombinant caTPT1, FP RNA substrate dephosphorylation; inhibition, % at 5 µM; actives 0.81% (n = 300,000);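 active means inhibition above the mean of all tested compounds plus 3 SD, set per screening campaign, cut at about 24% in these data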;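 further: plate controls were DMSO alone for no effect and ferristatin control at 100 nM for full effect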
HNF4A DNA FP: change in binding of human HNF4 alpha to DNA; actives 0.3% (n = 360,000); HNF4a-FITC DNA binding, fluorescence polarization, 1 h; P41235; activity change, % at 10 µM; in the data active means activity change above about 30%, passing the limit was not always enough
Target sequence (P41235 whole entry, looked up): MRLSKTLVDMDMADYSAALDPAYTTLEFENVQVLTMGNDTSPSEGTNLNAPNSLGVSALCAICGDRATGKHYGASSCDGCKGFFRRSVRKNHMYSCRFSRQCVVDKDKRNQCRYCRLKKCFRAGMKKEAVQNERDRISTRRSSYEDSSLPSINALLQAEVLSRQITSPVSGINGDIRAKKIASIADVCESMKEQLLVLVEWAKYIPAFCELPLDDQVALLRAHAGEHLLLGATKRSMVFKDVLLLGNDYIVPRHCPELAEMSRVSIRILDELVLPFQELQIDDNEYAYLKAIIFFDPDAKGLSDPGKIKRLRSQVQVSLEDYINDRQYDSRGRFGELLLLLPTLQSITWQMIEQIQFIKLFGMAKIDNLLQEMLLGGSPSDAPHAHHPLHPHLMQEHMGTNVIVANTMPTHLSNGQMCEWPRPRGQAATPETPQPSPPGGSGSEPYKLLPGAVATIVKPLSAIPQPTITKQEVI
CSN deneddyl inh: blocks human CSN-mediated cullin deneddylation | inhibition, % at 12.5 µM | actives 0.38% (n = 360,000) | Purified CSN, SCF-Nedd8-OG deneddylation, fluorescence polarization | Q92905;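 active means pattern-corrected inhibition above about 35%, with an unprinted fluorescence ratio check between 0.5 and 1.5, limit read from the data, passing the limit was not always enough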;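 further: 0% = enzyme with substrate and 100% = substrate without enzyme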
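Material: human Csn5 produced in HEK293T cells; Input: enzyme 0.24 nM; Reagent: SCFSkp2-Nedd8OG substrate at 10 nM final; Dosing: 12.5 µM compound; Incubation: 90 min reaction at room temperature; Detection: fluorescence polarization of the substrate; Evaluation: % inhibition of substrate cleavage by Csn5; Control set: substrate-only high control, full reaction low control.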
TPT1 inh confirm: confirmation of Candida albicans TPT1 inhibitors; shares compounds with TPT1 inh; recombinant caTPT1, fluorescence polarization, RNase T1 coupled; inhibition, % at 5 µM; actives 74% (n = 2,400);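 active means inhibition above the primary screen limit, the mean inhibition of all tested compounds plus 3 SD, cut at about 25% in these data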
RNase T1 counter: blocks Aspergillus oryzae RNase T1, a TPT1 counter-screen; shares compounds with TPT1 inh; RNase T1 cleavage, fluorescence polarization, 1536-well; inhibition, % at 5 µM; actives 83% (n = 2,400);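 active means inhibition above the solvent-only control well mean plus 3 SD, limit set per screening run, cut at about 23% in these data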;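 further: plate controls were DMSO wells with enzyme for no effect and wells without RNase T1 for full effect; inhibitors block cleavage so intact labeled substrate keeps polarization high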
Target sequence (P00651 whole entry, looked up): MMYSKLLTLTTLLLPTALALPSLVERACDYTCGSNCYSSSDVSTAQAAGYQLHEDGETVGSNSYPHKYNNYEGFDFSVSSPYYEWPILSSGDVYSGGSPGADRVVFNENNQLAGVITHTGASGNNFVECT
Rpn11 confirm: Rpn11 inhibition confirmation, single concentration; purified human 26S proteasome, Ub4-pepOG fluorescence polarization; proteasome pretreated with epoxomicin; AID 602318; actives 29% (n = 1,900); shares compounds with Rpn11 inh; inhibition, % at 20 µM
MMP-2 counter: blocks human MMP-2, flagging nonselective RPN11 hits; actives 4% (n = 1,900); recombinant MMP-2, FRET peptide cleavage fluorescence; AID 602330; inhibition, % at 20 µM; shares compounds with Rpn11 inh;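 further: human MMP-2 activated beforehand with APMA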
Thrombin inh: blocks bovine thrombin, flagging nonselective RPN11 hits; shares compounds with Rpn11 inh; bovine thrombin cleavage of Ub4-pepOG, fluorescence polarization; inhibition, % at 20 µM; actives 13% (n = 1,900); AID 602333;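 active means mean inhibition at least 40% at 20 µM, or signal 3 deviations below plate average, so some actives read negative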;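 further: plate controls were thrombin with DMSO for no effect and buffer wells lacking thrombin for full effect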
* = called active by the depositor; · = no result shown. Unless noted, no stated cut-off is given here; in the data, active means inhibition above about 40%; inactive means the rest.

SMILES	SENP1 FRET inh	Rpn11 inh	TPT1 inh	HNF4A DNA FP	CSN deneddyl inh	TPT1 inh confirm	RNase T1 counter	others
COc1ccc(CCn2c(O)c(C=Nc3ccc(F)cc3)c(=O)[nH]c2=O)cc1OC	0	19	0	2	8	·	·
Cc1ccc2c(C)cccc2c1	0	2	·	-2	0	·	·
Cn1c(O)c(/C=C/C=Nc2ccccc2)c(=O)n(C)c1=O	-24	·	104*	86*	56*	111*	118*
Cc1cccc(N2C(=O)/C(=C/c3ccc(CN(CCC#N)S(C)(=O)=O)o3)C(=O)NC2=S)c1	4	42*	34*	22	31	21	29*	Rpn11 confirm=73*;MMP-2 counter=46*;Thrombin inh=125*
COC(=O)C1=C(c2ccc(OC(F)(F)F)cc2)C[C@@H]2CC[C@H]1N2C(=O)N1CCCCC1	1	-3	·	-2	-2	·	·
Cc1cc(C)nc(NS(=O)(=O)c2ccc(N=Cc3c(O)n(C)c(=O)n(C)c3=O)cc2)n1	-40	11	8	4	6	·	·
CCN(CC)c1ccc(N=Cc2c(O)n(CCc3ccc(OC)c(OC)c3)c(=O)[nH]c2=O)cc1	-32	·	43*	12	-2	80*	93*
CCOC(=O)c1c(/N=C/c2c(O)n(-c3ccc(F)cc3)c(=S)[nH]c2=O)sc2c1CCCC2	-8	20	4	16	7	·	·
CCOC(=O)c1c(-n2c(C)cc(/C=C3\C(=O)NC(=O)N(C)C3=O)c2C)sc2c1CCCC2	-1	17	17	2	2	·	·
CCOc1ccc(N2C(=O)/C(=C/c3ccc(C)o3)C(=O)NC2=S)cc1	-10	77*	32*	21	27	47*	57*	Rpn11 confirm=25;MMP-2 counter=57*;Thrombin inh=34
C=CCn1cc(C=C2C(=O)NC(=O)NC2=O)c2ccccc21	0	10	25*	1	6	40*	52*
CCN(CCCl)c1cc(CN(C)C)cc(NC(=O)c2ccc(C(=O)Nc3cc(CN(C)C)cc(N(CC)CCCl)c3)cc2)c1	1	-30	·	4	12	·	·
COc1ccc2c(c1)C1(C(=O)O)CC=CCC1(C(=O)O)C2 (stereo not drawn)	-1	-4	·	-2	5	·	·
O=C1NC(=O)C(CCc2ccncc2)(Cc2ccc([N+](=O)[O-])cc2)C(=O)N1	0	0	28*	3	2	2	4
Cc1ccc(N2C(=O)NC(=O)/C(=C\c3cc(C)n(-c4ccc(C(=O)O)cc4)c3C)C2=O)cc1	-10	-3	15	3	-3	·	·
Cc1cc(/C=C2\C(=O)NC(=O)N(c3ccc(Cl)cc3)C2=O)c(C)n1-c1sc2c(c1C#N)CCCC2	-16	50*	46*	5	27	19	28*	Rpn11 confirm=36;MMP-2 counter=-16;Thrombin inh=24
CCN(CCO)c1ccc(N=Cc2c(O)n(C)c(=S)[nH]c2=O)cc1	80	·	57*	2	25	86*	94*
CN1C(=O)/C(=C/c2ccc(N3CCCCCC3)o2)C(=O)NC1=S	81*	·	167*	158	154	145*	138*
Cc1cc(OCCN2CC2)c2ccccc2n1	·	·	4	·	·	·	·
Cc1cc(C(=O)OCC(=O)Nc2ccc(F)cc2)c(C)n1C1CC1	-9	0	·	-2	-5	·	·
Cc1ccc(N2C(=O)NC(=O)/C(=C\c3ccoc3)C2=O)cc1	17	38	133*	19	58*	27*	37*
CN1C(=O)C(=Cc2sc(=O)n(-c3ccccc3)c2N(C)C)C(=O)N(C)C1=O	-37	·	42*	12	19	53*	71*
Cc1c(N=Cc2c(O)n(C)c(=O)[nH]c2=O)c(=O)n(-c2ccccc2)n1C	1	0	-5	8	15	·	·
C=CCC1(CCCCC)C(=O)NC(=S)NC1=O	3	1	·	-5	-4	·	·
COc1cc(N2CCOCC2)ccc1/C=C1\C(=O)NC(=O)N(Cc2ccc3c(c2)OCO3)C1=O	-1	8	27*	-53	18	46*	65*
SMILES	SENP1 FRET inh	Rpn11 inh	TPT1 inh	HNF4A DNA FP	CSN deneddyl inh	TPT1 inh confirm	RNase T1 counter	others
O=C1NC(=O)N(c2cccc(F)c2)C(=O)/C1=C/c1ccc(N2CCOCC2)cc1	-41	9	8	0	9	·	·
COc1cccc(C(c2nnnn2C(C)(C)C)N2CCC3(CC2)C(=O)NCN3c2ccccc2)c1OC (stereo not drawn)	2	4	·	1	1	·	·
Cn1c(O)c(/C=N/NC(=O)c2ccncc2)c(=O)n(C)c1=S	-36	96*	116*	14	22	101*	111*	Rpn11 confirm=39;MMP-2 counter=-39;Thrombin inh=20
CN1CCN(c2c(F)cc([N+](=O)[O-])c(N)c2Br)CC1	3	0	-1	4	4	·	·
Nc1c([N+](=O)[O-])cc(F)c(N2CCNCC2)c1Br	2	-2	27*	1	-2	9	10
CN1C(=O)/C(=C\c2ccc(N3CCCCC3)o2)C(=O)NC1=S	88*	·	113*	182	172	142*	136*
COC(=O)C1=C(c2ccc(C(C)=O)cc2)C[C@@H]2CC[C@H]1N2C(=O)N1CCCCC1	2	-3	·	-2	-6	·	·
Cn1c(O)c(/C=N/NC(=O)c2ccncc2)c(=O)[nH]c1=S	-34	30	-4	2	8	·	·
CCC(C)N1C(=O)/C(=C\c2ccc(N3CCCCCC3)cc2)C(=O)NC1=S (stereo not drawn)	-16	60*	25*	8	24	37*	58*	Rpn11 confirm=3;MMP-2 counter=9;Thrombin inh=0
Cc1ccc(N2C(=O)NC(=O)/C(=C\C=C\c3ccco3)C2=O)cc1	-40	38	43*	9	34	34*	54*
COc1ccc(Cn2c(N)c(C(=O)NCc3ccco3)c3nc4ccccc4nc32)cc1OC	7	46*	28*	11	57*	7	12	Rpn11 confirm=-4;MMP-2 counter=-37;Thrombin inh=-2
C=CCn1c(O)c(/C=C2\C=Nc3ccccc32)c(=O)[nH]c1=O	22	60*	36*	1	8	13	21	Rpn11 confirm=14;MMP-2 counter=-5;Thrombin inh=10
O=C1Nc2cc(C(=O)N3CCC4(CC3)OCCO4)ccc2NC1CSCc1cccc(F)c1 (stereo not drawn)	·	·	61*	·	·	96*	101*
